Our source for the inhibition in vivo, ED50 and Activity values is ChEMBL document CHEMBL1129459, “Studies on disease-modifying antirheumatic drugs: synthesis of novel quinoline and quinazoline derivatives and their anti-inflammatory effect” (1996).

Type in all cases: functional
In assay [1] the test system is Rattus norvegicus. Kind of assay: Inhibitory effect of 12.5 mg/Kg orally administered compound against swelling of right hand paw as a measure of anti-inflammatory activity. The conditions noted are these: po.
Assay [2] is filed under the species Rattus norvegicus. Kind of assay: Effective dose to inhibit the rat's left hand paw swelling by 50%. The procedure, abridged: (§1)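 Adjuvant arthritis in male Lewis rats, 7 weeks old, n = 7. Rats were sensitized intradermally in the right hind plantar site with 0.05 mL of 0.5% killed M. tuberculosis H37 RA in liquid paraffin. Compound in 0.5% methylcellulose was given p.o. once daily for 14 days, starting day 0. Left hind paw volume was measured on days 0 and 14. ED50 came from linear regression across three or four doses.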

Assay [3] relates to Rattus norvegicus. Kind of assay: Inhibition of adjuvant induced swelling of rat right hind paw by 50 mg/kg p.o. administration. To be noted: route oral.
Assay [4] is filed under the species Rattus norvegicus. Kind of assay: Bone resorption inhibitory effect was evaluated as calcium released from bone into medium at 10 uM compound concentration, expressed as percent of control. Details: scale not given: the % may be the effect or the level left. The procedure, abridged:
(§2)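 Rat fetal long-bone (Raisz) assay. A pregnant Sprague–Dawley rat received 50 µCi 45Ca s.c. on gestation day 18. Fetal humeri (radii and ulnae) were taken the next day and cleaned of connective tissue and cartilage. Bones were preincubated 24 h at 37 °C, 5% CO2, in BGJb medium with 2 mg/mL BSA. They were then cultured 2 days with compound at 10 or 30 µM final. Read-out was 45Ca released/(released + bone-retained) ×100, mean of five bones, as % of untreated same-litter controls.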

For assay [5], the species on record is Rattus norvegicus. Kind of assay: Effective dose of compound to inhibit the rat's left hand paw swelling by 50%. In a few lines:
as §1

For assay [6], the species on record is Rattus norvegicus. Kind of assay: Bone resorption inhibitory effect was evaluated as calcium released from bone into medium at 30 uM compound concentration, expressed as percent of control. Also on record: scale not given: the % may be the effect or the level left. The procedure, abridged: as §2
Assay [7] is filed under the species Rattus norvegicus. Kind of assay: Bone resorption inhibitory effect was evaluated as calcium released from bone into medium at 25 uM compound concentration, expressed as percent of control. Details: scale not given: the % may be the effect or the level left.

The structures appear in SMILES notation. A value given as a limit tells only on which side of the number the result lay.

In general, inhibition in vivo refers to the change of the read-out against control, counted positive when it falls. On to `COc1ccc(-c2nc(Cn3ccnc3C)nc3cc(OC)c(OC)cc23)cc1OC`, for which the inhibition in vivo at 12.5 mg/kg with Rattus norvegicus [1] was less than 50%. Regarding `CCOC(=O)c1c(CCCn2cncn2)nc2cc(OC)c(OC)cc2c1-c1ccc(OC)c(OC)c1`, the inhibition in vivo at 12.5 mg/kg in the assay with Rattus norvegicus [1] is less than 50%. The ED50 is the dose at which the effect has come halfway, by size or by number of responders. Turning to `CCOC(=O)c1c(Cn2ccnc2CC)nc2cc(OC)c(OC)cc2c1-c1ccc(OC)c(OC)c1`, the ED50 in the assay filed under Rattus norvegicus [2] stood at 9.1 mg/kg. As to `COC(=O)c1c(CSc2nccn2C)nc2cc(OC)c(OC)cc2c1-c1ccc(OC)c(OC)c1`, the inhibition in vivo at 50 mg/kg with Rattus norvegicus [3] came out at 67%. Further, the Activity in the assay listed under Rattus norvegicus [4] was 46%.

Regarding `CCOC(=O)c1c(CSc2nccn2C)nc2cc(OC)c(OC)cc2c1-c1ccccc1`, the inhibition in vivo at 50 mg/kg with Rattus norvegicus [3] was 31%. Same read-out and setting: the same measure for `CCOC(=O)c1c(CSc2nccn2CC)nc2cc(OC)c(OC)cc2c1-c1ccc(OC)c(OC)c1`: 51%. For `CCOC(=O)c1c(Cn2ccnc2C)nc2cc(OC)c(OC)cc2c1-c1ccc(OC)c(OC)c1`, testing at 12.5 mg/kg in the assay with Rattus norvegicus [1] gave an inhibition in vivo of 55%. With `CCOC(=O)c1c(CSc2nccn2C)nc2cc(OC)c(OC)cc2c1-c1ccc(Cl)cc1`, the inhibition in vivo at 50 mg/kg in the assay on Rattus norvegicus [3] is 41%. Still for that read-out and setting: the same measure for `CCOC(=O)c1c(CSc2nccn2C)nc2ccccc2c1-c1ccc(OC)c(OC)c1`: 33%. On to `CCOC(=O)c1c(CCc2nccn2C)nc2cc(OC)c(OC)cc2c1-c1ccc(OC)c(OC)c1`, for which, in the assay on Rattus norvegicus [3], the inhibition in vivo at 50 mg/kg came out at 75%. The 50% effect level in the assay filed under Rattus norvegicus [2] (ED50) was put at a dose of 14.7 mg/kg. For `CCOC(=O)c1c(CSc2nccn2C)nc2cc(OCC)c(OCC)cc2c1-c1ccc(OC)c(OC)c1`, the inhibition in vivo at 50 mg/kg in the assay with Rattus norvegicus [3] came to 59%.

Regarding `CCOC(=O)c1c(CSc2nccn2C)nc2cc(OC)c(OC)cc2c1-c1ccc2c(c1)OCO2`, the inhibition in vivo at 50 mg/kg with Rattus norvegicus [3] turned out to be 63%. As for `CCOC(=O)c1c(CSc2nccn2C)nc2cc3c(cc2c1-c1ccc(OC)c(OC)c1)OCCO3`, in the assay with Rattus norvegicus [3], the inhibition in vivo at 50 mg/kg is 56%. The Activity in the assay listed under Rattus norvegicus [4] worked out at 66%.

Consider `CCOC(=O)c1c(C[S+]([O-])c2nccn2C)nc2cc(OC)c(OC)cc2c1-c1ccc(OC)c(OC)c1` (centres undefined), for which, in the assay filed under Rattus norvegicus [2], it took a dose of 6.5 mg/kg to reach the 50% effect level (ED50). In the assay on Rattus norvegicus [1], the inhibition in vivo at 12.5 mg/kg is 73%. For `CCOC(=O)c1c(Cn2ccnc2)nc2cc(OC)c(OC)cc2c1-c1ccc(OC)c(OC)c1` the same measures were 7.7 mg/kg and 70%. Take `CCOC(=O)c1c(CSc2nccn2C)nc2cc(OC)c(OC)cc2c1-c1ccc(C)cc1`: the inhibition in vivo at 50 mg/kg in the assay on Rattus norvegicus [3] stood at 67%. The same measure, in the same setting: to `COc1ccc(-c2nc(CSc3nccn3C)nc3cc(OC)c(OC)cc23)cc1OC` belongs less than 50%. The molecule `COc1ccc(-c2nc(Cn3cncn3)nc3cc(OC)c(OC)cc23)cc1OC` registered an inhibition in vivo at 12.5 mg/kg with Rattus norvegicus [1] of less than 50%.

As for `COc1ccc(-c2nc(CCc3nccn3C)nc3cc(OC)c(OC)cc23)cc1OC`, the inhibition in vivo at 50 mg/kg in the assay with Rattus norvegicus [3] was 71%. Regarding `CCOC(=O)c1c(CSc2nccn2C)nc2cc(OC)c(OC)cc2c1-c1ccc(OC)c(OC)c1`, the inhibition in vivo at 50 mg/kg in the assay with Rattus norvegicus [3] was determined as 60%. For the same molecule, the 50% effect level in the assay listed under Rattus norvegicus [5] (ED50) was put at a dose of 25 mg/kg. Moreover, the Activity in the assay filed under Rattus norvegicus [6] stood at 57%.

Regarding `CCOC(=O)c1c(CSc2nncn2C)nc2cc(OC)c(OC)cc2c1-c1ccc(OC)c(OC)c1`, the inhibition in vivo at 50 mg/kg in the assay on Rattus norvegicus [3] turned out to be 66%. Moreover, it took a dose of 11.6 mg/kg to reach the 50% effect level in the assay filed under Rattus norvegicus [5] (ED50).

For the molecule `CCOC(=O)c1c(CS(=O)(=O)c2nccn2C)nc2cc(OC)c(OC)cc2c1-c1ccc(OC)c(OC)c1`, the inhibition in vivo at 50 mg/kg with Rattus norvegicus [3] was determined as 56%. Same read-out and setting: to `CCOC(=O)c1c(CSc2ncc[nH]2)nc2cc(OC)c(OC)cc2c1-c1ccc(OC)c(OC)c1` belongs 60%; to `CCOC(=O)c1c(CSc2nccn2C)nc2cc(OC)c(OC)cc2c1-c1ccc(OC)cc1`, 64%. Take `CCOC(=O)c1c(CSc2nccn2C)nc2ccc(OC)cc2c1-c1ccc(OC)cc1`: in the assay on Rattus norvegicus [3], the inhibition in vivo at 50 mg/kg came to 45%. For the same molecule, the Activity in the assay listed under Rattus norvegicus [4] is 66%. With `CCOC(=O)c1c(Cn2cncn2)nc2cc(OC)c(OC)cc2c1-c1ccc(OC)c(OC)c1`, the ED50 in the assay filed under Rattus norvegicus [2] stood at 2.6 mg/kg. In the assay on Rattus norvegicus [1], this molecule came in with an inhibition in vivo at 12.5 mg/kg of 65%. Also, the Activity in the assay listed under Rattus norvegicus [6] is recorded as 59%.

As for `COc1cc2c(OC)c3c(c(-c4ccc5c(c4)OCO5)c2cc1OC)C(=O)OC3` [JUSTICIDIN A], in the assay with Rattus norvegicus [3], the inhibition in vivo at 50 mg/kg was determined as 10%. Besides, the Activity in the assay filed under Rattus norvegicus [7] amounted to 48%.
